Here are results for 7 compounds from paper PMC6583897 (International journal of pharmaceutics, 2018).

Data set [1] deals with CYP3A4. The conditions noted are these: ref Yao et al., 2006; cited from earlier work.
The conditions of data set [2]: ref Ho et al., 2018; cited from earlier work.
The test system of data set [3] is HIV-1NL-43. The experiment in a line: Antiviral activity in vitro, TZM-bl luciferase reporter assay. It counts as cell-based. The conditions noted are these: for IC50: Human immunodeficiency virus 1, TZM-bl, 48 h; for times more potent than free parent drug (IC50 ratio): TZM-bl cells, vs free FTC or free EVG. (In general: A reporter such as luciferase makes a cellular process visible.)

The nature of data set [4]: Hydrolytic release curves, pH 7.4 PBS, 37 °C. The format is physicochemical. As to conditions: 1 mg/mL, UV-vis. In short, it runs like this: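 Test conjugates at 1 mg/mL were hydrolysed in 0.1 M phosphate-buffered saline, pH 7.4, with continuous stirring at 37 °C, in triplicate. Samples were taken at 1, 3, 7, 10, 14, 17, 21, 24, 28, 31, 35 and 42 days. Released parent drug was measured by UV absorbance at 300 nm or 320 nm, depending on the drug. Data are mean ± standard deviation (n = 3).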

A short description of data set [5]: Pharmacokinetic evaluation after intramuscular injection, plasma LC/MS. It counts as in vivo, CD-1 mice. The conditions noted are these: female, CD-1, mouse, im, 1000 mg/kg.
For data set [6], the system named is HIV. The conditions noted are these: ref Agarwal et al., 2013; cited from earlier work.

In the case of `CC/C=C\C/C=C\C/C=C\C/C=C\C/C=C\C/C=C\CCC(=O)O` [DHA (Docosahexaenoic acid), Docosahexaenoic acid], the “inhibitory potency against CYP3A4 among available PUFA options” value in data set [1] was “greater inhibitory potency”.
On to `C=C1[C@H](CO)[C@@H](O)C[C@@H]1n1cnc2c(=O)[nH]c(N)nc21` [entecavir], for which the “active antiretroviral released within the first hour” value in data set [2] is on record as 15–41%.
As usually defined, the IC50 is the midpoint of a concentration-inhibition curve. A lower IC50 goes with higher potency. `CC/C=C/C/C=C/C/C=C/C/C=C/C/C=C/C/C=C\CCC(=O)OCC(C(C)C)n1cc(C(=O)O)c(=O)c2cc(Cc3cccc(Cl)c3F)c(OC)cc21` (stereo not shown) [EVG-DHA, 6-(3-chloro-2-fluorobenzyl)-1-(1-(((4Z,7E,10E,13E,16E,19E)-docosa-4,7,10,13,16,19-hexaenoyl)oxy)-3-methylbutan-2-yl)-7-methoxy-4-oxo-1,4-dihydroquinoline-3-carboxylic acid]: in data set [3], it took 0.14 µM to reach half-maximal inhibition (IC50) and the “times more potent than free parent drug (IC50 ratio)” value is on record as ~ 220 times. Also, the “period of sustained drug release” value in data set [4] amounted to 30 days.
As usually defined, the AUC(0-t) is the area under the concentration-time curve up to a stated or last time point. Low readings indicate low exposure, high ones high exposure. The term Cmax denotes the highest concentration seen after dosing. One may read the half-life as how long it takes for the measured level to halve. Higher therefore signals slow loss. On to `Nc1nc(=O)n([C@@H]2CS[C@H](CO)O2)cc1F` [FTC (Emtricitabine), Emtricitabine], for which, in data set [5], the AUC(0-t) turned out to be 127000 ng·h/mL, the highest concentration (Cmax) is 41000 ng/mL, the half-life is 54.7 h and the k el was 3.61e-06 s⁻¹. The compound also gave a half-maximal inhibitory concentration (IC50) in data set [3] of 17.2 µM.
The matching figures for `COc1cc2c(cc1Cc1cccc(Cl)c1F)c(=O)c(C(=O)O)cn2[C@H](CO)C(C)C` [EVG (Elvitegravir), Elvitegravir]: 48300 ng·h/mL, 1750 ng/mL, 9.75 h, 1.97e-05 s⁻¹ and 30.9 µM.
For `CCCCCCCCCCCCCC(=O)OC[C@@H]1O[C@H](n2cc(F)c(N)nc2=O)CS1` [myristoylated FTC conjugate], in data set [6], the “higher anti-HIV activity compared to FTC alone” value was 24 times.
As for `CC/C=C/C/C=C/C/C=C/C/C=C/C/C=C/C/C=C/CCC(=O)OC[C@@H]1O[C@H](n2cc(F)c(N)nc2=O)CS1` [FTC-DHA, ((2R,5S)-5-(4-amino-5-fluoro-2-oxopyrimidin-1(2H)-yl)-1,3-oxathiolan-2-yl)methyl (4E,7E,10E,13E,16E,19E)-docosa-4,7,10,13,16,19-hexaenoate], in data set [3], 1.39 µM corresponded to half-maximal inhibition (IC50) and the “times more potent than free parent drug (IC50 ratio)” value is given as ~ 12 times. For the same compound, the “period of sustained drug release” value in data set [4] is listed as 21 days.
